{"source": "ChEMBL document CHEMBL1157895", "about": "“Truxillic acid derivatives act as peroxisome proliferator-activated receptor gamma activators” (Bioorg Med Chem Lett, 2010)", "format_in_all_cases": "functional", "key": {"[1]": {"target": "T1, Peroxisome proliferator-activated receptor gamma (Homo sapiens, UniProt P37231)", "T1 sequence (P37231 whole entry)": "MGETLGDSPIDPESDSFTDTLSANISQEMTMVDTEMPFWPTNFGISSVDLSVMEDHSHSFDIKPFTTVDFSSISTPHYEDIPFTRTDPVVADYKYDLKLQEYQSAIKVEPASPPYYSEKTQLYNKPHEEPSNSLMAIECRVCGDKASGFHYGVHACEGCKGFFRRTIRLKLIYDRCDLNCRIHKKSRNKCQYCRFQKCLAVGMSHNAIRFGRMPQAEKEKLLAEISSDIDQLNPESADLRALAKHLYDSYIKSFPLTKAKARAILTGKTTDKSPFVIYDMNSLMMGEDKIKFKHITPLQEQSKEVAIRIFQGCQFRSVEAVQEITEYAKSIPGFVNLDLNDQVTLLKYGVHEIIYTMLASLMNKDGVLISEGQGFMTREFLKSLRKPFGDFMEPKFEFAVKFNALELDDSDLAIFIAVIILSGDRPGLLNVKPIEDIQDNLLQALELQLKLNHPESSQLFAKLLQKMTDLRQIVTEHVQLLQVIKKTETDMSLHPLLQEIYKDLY", "assay": "Agonist activity at human PPARgamma by Gal4 transactivation assay", "in_short": "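Human PPARγ Gal4-hybrid luciferase reporter transactivation assay. EC50 was calculated from concentration-response data, with maximum activation taken at the highest tested concentration.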"}, "[2]": {"target": "T2, Peroxisome proliferator-activated receptor gamma (Homo sapiens) (UniProt P37231)", "T2 sequence (whole entry)": "T1 sequence (P37231 whole entry)", "assay": "(§1) Agonist activity at human PPARgamma at 10 uM by Gal4 transactivation assay relative to pioglitazone", "in_short": "(§2)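 Cell-based Gal4-hybrid transactivation assay with a luciferase reporter for human PPARγ. Compounds were tested at 10 µM. Activation is expressed relative to 1 µM pioglitazone, which was set as 100% activation. Values are the mean and standard deviation of at least three independent experiments.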"}, "[3]": {"target": "T3, Peroxisome proliferator-activated receptor alpha (Homo sapiens) (UniProt Q07869)", "T3 sequence (whole entry)": "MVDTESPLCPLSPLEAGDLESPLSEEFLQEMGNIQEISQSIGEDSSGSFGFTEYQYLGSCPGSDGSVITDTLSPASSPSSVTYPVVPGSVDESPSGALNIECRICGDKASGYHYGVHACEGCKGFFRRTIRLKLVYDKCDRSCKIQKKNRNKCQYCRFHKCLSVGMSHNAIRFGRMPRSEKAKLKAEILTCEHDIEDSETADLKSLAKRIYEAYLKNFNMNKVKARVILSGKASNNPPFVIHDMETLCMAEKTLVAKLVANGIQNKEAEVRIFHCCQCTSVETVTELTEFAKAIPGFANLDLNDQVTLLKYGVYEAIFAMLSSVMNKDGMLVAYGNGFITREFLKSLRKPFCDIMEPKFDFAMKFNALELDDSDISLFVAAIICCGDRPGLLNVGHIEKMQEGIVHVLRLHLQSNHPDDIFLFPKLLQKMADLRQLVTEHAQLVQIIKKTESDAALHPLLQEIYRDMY", "assay": "Agonist activity at human PPARalpha at 10 uM by Gal4 transactivation assay relative to pioglitazone"}, "[4]": {"target": "T4, Peroxisome proliferator-activated receptor delta (Homo sapiens) (UniProt Q03181)", "T4 sequence (whole entry)": "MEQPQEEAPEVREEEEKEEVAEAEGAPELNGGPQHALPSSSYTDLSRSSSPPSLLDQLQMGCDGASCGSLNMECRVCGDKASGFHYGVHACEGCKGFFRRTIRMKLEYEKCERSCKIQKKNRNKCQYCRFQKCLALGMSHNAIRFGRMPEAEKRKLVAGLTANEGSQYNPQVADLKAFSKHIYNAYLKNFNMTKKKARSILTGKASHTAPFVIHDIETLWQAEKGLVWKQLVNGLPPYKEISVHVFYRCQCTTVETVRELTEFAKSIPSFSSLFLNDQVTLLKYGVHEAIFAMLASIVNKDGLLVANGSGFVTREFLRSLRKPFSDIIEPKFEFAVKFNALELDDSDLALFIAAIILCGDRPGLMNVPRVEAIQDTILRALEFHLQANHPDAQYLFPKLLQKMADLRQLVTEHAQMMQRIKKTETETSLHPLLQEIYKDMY", "assay": "Agonist activity at human PPARdelta at 10 uM by Gal4 transactivation assay relative to pioglitazone"}, "[5]": {"target": "T1, Peroxisome proliferator-activated receptor gamma", "assay": "as §1", "in_short": "as §2"}}, "note": "Active and inactive are the calls of the source. The rule behind the calls is not given here.", "data": [{"molecule": "CCCCCCOC(=O)C1C(c2ccccc2)C(C(=O)O)C1c1ccccc1", "note": "(stereo not given)", "values": [{"measurement": "EC50", "setting": "[1]", "result": 3.6, "unit": "µM"}, {"measurement": "Activity", "setting": "[2]", "result": 66, "unit": "%"}, {"measurement": "Activity", "setting": "[3]", "result": "inactive"}, {"measurement": "Activity", "setting": "[4]", "result": "inactive"}]}, {"molecule": "CCC(C)OC(=O)C1C(c2ccccc2)C(C(=O)O)C1c1ccccc1", "note": "(stereo not given)", "values": [{"measurement": "EC50", "setting": "[1]", "result": "> 10", "unit": "µM"}, {"measurement": "Activity", "setting": "[2]", "result": 23, "unit": "%"}, {"measurement": "Activity", "setting": "[3]", "result": "inactive"}, {"measurement": "Activity", "setting": "[4]", "result": "inactive"}]}, {"molecule": "CCCCCCCCOC(=O)C1C(c2ccccc2)C(C(=O)O)C1c1ccccc1", "note": "(stereo not given)", "values": [{"measurement": "EC50", "setting": "[1]", "result": 9.3, "unit": "µM"}, {"measurement": "Activity", "setting": "[2]", "result": 100, "unit": "%"}, {"measurement": "Activity", "setting": "[3]", "result": "inactive"}, {"measurement": "Activity", "setting": "[4]", "result": "inactive"}]}, {"molecule": "O=C(O)C1C(c2ccccc2)C(C(=O)N2CCCCC2)C1c1ccccc1", "note": "(stereo not given)", "values": [{"measurement": "EC50", "setting": "[5]", "result": "Not Active"}, {"measurement": "Activity", "setting": "[3]", "result": "inactive"}, {"measurement": "Activity", "setting": "[4]", "result": "inactive"}]}, {"molecule": "Cc1ccccc1OC(=O)C1C(c2ccccc2)C(C(=O)O)C1c1ccccc1", "note": "(stereo not given)", "values": [{"measurement": "EC50", "setting": "[1]", "result": 10, "unit": "µM"}, {"measurement": "Activity", "setting": "[2]", "result": 138, "unit": "%"}, {"measurement": "Activity", "setting": "[3]", "result": "inactive"}, {"measurement": "Activity", "setting": "[4]", "result": "inactive"}]}, {"molecule": "O=C(O)C1C(c2ccccc2)C(C(=O)OCCCO)C1c1ccccc1", "note": "(stereo not given)", "values": [{"measurement": "EC50", "setting": "[5]", "result": "Not Active"}, {"measurement": "Activity", "setting": "[3]", "result": "inactive"}, {"measurement": "Activity", "setting": "[4]", "result": "inactive"}]}, {"molecule": "O=C(O)C1C(c2ccccc2)C(C(=O)O)C1c1ccccc1", "note": "(stereo not given)", "values": [{"measurement": "EC50", "setting": "[5]", "result": "Not Active"}, {"measurement": "Activity", "setting": "[3]", "result": "inactive"}, {"measurement": "Activity", "setting": "[4]", "result": "inactive"}]}, {"molecule": "Cc1cccc(OC(=O)C2C(c3ccccc3)C(C(=O)O)C2c2ccccc2)c1", "note": "(stereo not given)", "values": [{"measurement": "EC50", "setting": "[1]", "result": 3.3, "unit": "µM"}, {"measurement": "Activity", "setting": "[2]", "result": 123, "unit": "%"}, {"measurement": "Activity", "setting": "[3]", "result": "inactive"}, {"measurement": "Activity", "setting": "[4]", "result": "inactive"}]}, {"molecule": "CCCCCCCOC(=O)C1C(c2ccccc2)C(C(=O)O)C1c1ccccc1", "note": "(stereo not given)", "values": [{"measurement": "EC50", "setting": "[1]", "result": 8.6, "unit": "µM"}, {"measurement": "Activity", "setting": "[2]", "result": 153, "unit": "%"}, {"measurement": "Activity", "setting": "[3]", "result": "inactive"}, {"measurement": "Activity", "setting": "[4]", "result": "inactive"}]}, {"molecule": "CC(C)CCOC(=O)C1C(c2ccccc2)C(C(=O)O)C1c1ccccc1", "note": "(stereo not given)", "values": [{"measurement": "EC50", "setting": "[1]", "result": 4.8, "unit": "µM"}, {"measurement": "Activity", "setting": "[2]", "result": 71, "unit": "%"}, {"measurement": "Activity", "setting": "[3]", "result": "inactive"}, {"measurement": "Activity", "setting": "[4]", "result": "inactive"}]}, {"molecule": "O=C(O)C1C(c2ccccc2)C(C(=O)N2CCOCC2)C1c1ccccc1", "note": "(stereo not given)", "values": [{"measurement": "EC50", "setting": "[5]", "result": "Not Active"}, {"measurement": "Activity", "setting": "[3]", "result": "inactive"}, {"measurement": "Activity", "setting": "[4]", "result": "inactive"}]}, {"molecule": "O=C(O)C1C(c2ccccc2)C(C(=O)OCCO)C1c1ccccc1", "note": "(stereo not given)", "values": [{"measurement": "EC50", "setting": "[5]", "result": "Not Active"}, {"measurement": "Activity", "setting": "[3]", "result": "inactive"}, {"measurement": "Activity", "setting": "[4]", "result": "inactive"}]}, {"molecule": "CC(C)OC(=O)C1C(c2ccccc2)C(C(=O)O)C1c1ccccc1", "note": "(stereo not given)", "values": [{"measurement": "EC50", "setting": "[5]", "result": "Not Active"}, {"measurement": "Activity", "setting": "[3]", "result": "inactive"}, {"measurement": "Activity", "setting": "[4]", "result": "inactive"}]}, {"molecule": "COC(=O)C1C(c2ccccc2)C(C(=O)OC)C1c1ccccc1", "note": "(stereo not given)", "values": [{"measurement": "EC50", "setting": "[5]", "result": "Not Active"}, {"measurement": "Activity", "setting": "[3]", "result": "inactive"}, {"measurement": "Activity", "setting": "[4]", "result": "inactive"}]}, {"molecule": "COC(=O)C1C(c2ccccc2)C(C(=O)OCc2ccccc2)C1c1ccccc1", "note": "(stereo not given)", "values": [{"measurement": "EC50", "setting": "[5]", "result": "Not Active"}, {"measurement": "Activity", "setting": "[3]", "result": "inactive"}, {"measurement": "Activity", "setting": "[4]", "result": "inactive"}]}, {"molecule": "O=C(O)C1C(c2ccccc2)C(C(=O)Oc2ccc(O)cc2)C1c1ccccc1", "note": "(stereo not given)", "values": [{"measurement": "EC50", "setting": "[5]", "result": "Not Active"}, {"measurement": "Activity", "setting": "[3]", "result": "inactive"}, {"measurement": "Activity", "setting": "[4]", "result": "inactive"}]}]}
